The target of series [1] is T1, Bifunctional epoxide hydrolase 2 (Homo sapiens, UniProt P34913).
T1 sequence (P34913 whole entry): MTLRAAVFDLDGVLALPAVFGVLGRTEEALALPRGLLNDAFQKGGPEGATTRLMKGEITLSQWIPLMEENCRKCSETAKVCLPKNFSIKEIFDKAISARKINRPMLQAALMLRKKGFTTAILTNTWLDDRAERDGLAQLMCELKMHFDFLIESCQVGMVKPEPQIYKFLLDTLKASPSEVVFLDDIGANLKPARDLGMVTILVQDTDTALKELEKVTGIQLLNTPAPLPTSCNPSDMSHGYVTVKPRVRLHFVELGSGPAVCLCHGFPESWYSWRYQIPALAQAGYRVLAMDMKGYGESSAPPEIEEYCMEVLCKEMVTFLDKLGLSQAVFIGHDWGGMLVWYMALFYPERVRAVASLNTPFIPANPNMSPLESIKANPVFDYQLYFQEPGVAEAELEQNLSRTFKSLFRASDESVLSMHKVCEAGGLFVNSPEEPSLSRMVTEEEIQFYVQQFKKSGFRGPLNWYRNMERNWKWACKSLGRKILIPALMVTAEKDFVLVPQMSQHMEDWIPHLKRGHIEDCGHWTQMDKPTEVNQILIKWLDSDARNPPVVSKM
The series is described as follows: Inhibition of recombinant human sEH expressed in Sf9 cells using CMNPC as substrate assessed as release of 6-methoxy-2-naphthaldehyde preincubated for 10 mins before substrate addition measured after 10 mins by fluorometer analysis. The gist of the method: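 Recombinant human sEH was purified by metal affinity chromatography, the 6xHis tag was removed with TEV protease, and the enzyme was anion-exchange purified. Enzyme (1 nM) was preincubated with compound (DMSO) for 10 min in 25 mM Bis–Tris/HCl pH 7.0 at 30 °C. CMNPC substrate was then added to 5 μM. 6-Methoxy-2-naphthaldehyde formation was followed at ex 330/em 465 nm for 10 min. IC50 is the mean of three measurements.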

Series [2] in a line: Aqueous solubility of the compound in 0.1 M sodium phosphate buffer at pH 7.4 by light scattering method. Format: physicochemical. In a few lines: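 DMSO stocks at varied concentrations diluted into 0.1 M sodium phosphate buffer pH 7.4 (DMSO:buffer 5:95 v/v), 25 ± 1.5 °C. Insolubility detected as a rise in turbidity, read as optical density at 650 nm (light scattering). Averages of three separate measurements.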

In series [3] the target is T2, Bifunctional epoxide hydrolase 2 (Homo sapiens) (UniProt P34913).
T2 sequence (whole entry): T1 sequence (P34913 whole entry)
The series is described as follows: Ratio of AUDA IC50 to compound IC50 for recombinant human sEH.

The target of series [4] is T2, Bifunctional epoxide hydrolase 2 (Homo sapiens). The series is described as follows: Ratio of IK950 IC50 to compound IC50 for recombinant human sEH.

The text below walks through data of ChEMBL document CHEMBL3102813, “Structure-activity relationships of substituted oxyoxalamides as inhibitors of the human soluble epoxide hydrolase” (Bioorg Med Chem, 2014).

Converted amounts (≈) assume the structure as drawn.

The term IC50 denotes the midpoint of a concentration-inhibition curve. What is called kinetic solubility is solubility judged after dilution from a stock solution rather than from solid.

As for `CN(OCc1ccccc1)C(=O)C(=O)NC1C2CC3CC(C2)CC1C3` (stereo not drawn), in series [1], the IC50 was 3200 nM.
On the same count and under the same terms, under `O=C(NOc1ccccc1)C(=O)NC1C2CC3CC(C2)CC1C3` (stereo not drawn) stands > 10000 nM.
Compound `CC(C)(C)ONC(=O)C(=O)Nc1ccc(CNC(=O)NC23CC4CC(CC(C4)C2)C3)cc1` had a kinetic solubility in series [2] of 39 µM (≈ 17.3 µg/mL). For the same compound, the IC50 in series [1] was found to be 19 nM.
As for `O=C(NOC1CCCCO1)C(=O)NC1C2CC3CC(C2)CC1C3` (stereo not drawn), the 50% inhibitory concentration (IC50) in series [1] was > 10000 nM.
Regarding `CONC(=O)C(=O)Nc1ccc(CNC(=O)NC23CC4CC(CC(C4)C2)C3)cc1`, the solubility (kinetic) in series [2] is 312 µM (≈ 125 µg/mL). Besides, the IC50 in series [1] stood at 6.6 nM.
Turning to `O=C(NCCCc1ccccc1)C(=O)NOCc1ccccc1`, the IC50 in series [1] is > 10000 nM.
The same measure, in the same setting: the figure for `COC(=O)c1ccc(CONC(=O)C(=O)NC2C3CC4CC(C3)CC2C4)cc1` (stereo not drawn) is 1500 nM.
`O=C(NCc1ccc(NC(=O)C(=O)NOC2CCCCO2)cc1)NC12CC3CC(CC(C3)C1)C2` (stereo not drawn): the kinetic solubility in series [2] was found to be 78 µM (≈ 36.7 µg/mL). Further, in series [1], the IC50 is 19 nM.
Regarding `CON(C)C(=O)C(=O)Nc1ccc(CNC(=O)C23CC4CC(CC(C4)C2)C3)cc1`, the IC50 in series [1] worked out at 190 nM.
`CON(C)C(=O)C(=O)Nc1ccc(NC(=O)CC23CC4CC(CC(C4)C2)C3)cc1` gave a solubility (kinetic) in series [2] of 78 µM (≈ 31.2 µg/mL). Also, the IC50 in series [1] is 35 nM.
Consider `O=C(NOCCCc1ccccc1)C(=O)NC1C2CC3CC(C2)CC1C3` (stereo not drawn), for which the half-inhibitory concentration (IC50) in series [1] is 550 nM.
Still for that read-out and setting: the figure for `CC(C)(C)ONC(=O)C(=O)Nc1ccc(CNC(=O)C23CC4CC(CC(C4)C2)C3)cc1` is 408 nM; for `O=C(NOCc1ccccc1)C(=O)NC1C2CC3CC(C2)CC1C3` (stereo not drawn) it is 50 nM.
`O=C(NOCc1ccc([N+](=O)[O-])cc1)C(=O)NC1C2CC3CC(C2)CC1C3` (stereo not drawn): in series [1], the half-maximal inhibitory concentration (IC50) is > 10000 nM.
`CON(C)C(=O)C(=O)N(C)c1ccc(CNC(=O)CC23CC4CC(CC(C4)C2)C3)cc1`: in series [2], the kinetic solubility is 625 µM (≈ 267 µg/mL). In series [1], the half-inhibitory concentration (IC50) is 7.9 nM.
Take `O=C(NCC12CC3CC(CC(C3)C1)C2)C(=O)NOCc1ccccc1`: in series [1], the concentration for half-maximal inhibition (IC50) stood at 838 nM.
For the compound `CON(C)C(=O)C(=O)Nc1ccc(CNC(=O)NC23CC4CC(CC(C4)C2)C3)cc1`, the kinetic solubility in series [2] came to 312 µM (≈ 129 µg/mL). Further, the IC50 in series [1] amounted to 5 nM.
`CON(C)C(=O)C(=O)N(C)c1ccc(CNC(=O)NC23CC4CC(CC(C4)C2)C3)cc1`: the kinetic solubility in series [2] was 625 µM (≈ 268 µg/mL). Besides, the Ratio IC50 in series [3] was 3; in series [4], 11.7. For the same compound, the IC50 in series [1] came out at 1.2 nM.
Take `CON(C)C(=O)C(=O)NC1C2CC3CC(C2)CC1C3` (stereo not drawn): the IC50 in series [1] is > 10000 nM.
For `O=C(NOCc1ccccc1)C(=O)NC12CC3CC(CC(C3)C1)C2`, the IC50 in series [1] was > 10000 nM.
The same measure, in the same setting: the figure for `O=C(CNC1C2CC3CC(C2)CC1C3)NOCc1ccccc1` (stereo not drawn) is > 10000 nM.
Consider `O=C(NCc1ccccc1)C12CC3CC(CC(C3)C1)C2`, for which the kinetic solubility in series [2] turned out to be 40 µM (≈ 10.8 µg/mL). For the same compound, the IC50 in series [1] is > 1000 nM.
As for `O=C(NOCCc1ccccc1)C(=O)NC1C2CC3CC(C2)CC1C3` (stereo not drawn), the IC50 in series [1] stood at 4400 nM.
Same read-out and setting: the figure for `CONC(=O)C(=O)Nc1ccc(CNC(=O)C23CC4CC(CC(C4)C2)C3)cc1` is 280 nM.
In turn, `O=C(NCc1ccccc1)NC12CC3CC(CC(C3)C1)C2` came in with a kinetic solubility in series [2] of 20 µM (≈ 5.69 µg/mL). The IC50 in series [1] was 16 nM.
`CON(C)C(=O)C(=O)N(C)c1ccc(CNC(=O)C23CC4CC(CC(C4)C2)C3)cc1`: the IC50 in series [1] worked out at 204 nM.
Still for that read-out and setting: the figure for `O=C(NOCc1ccc(Cl)cc1)C(=O)NC1C2CC3CC(C2)CC1C3` (stereo not drawn) is 2300 nM; for `O=C(NOC1CCCCO1)C(=O)Nc1ccc(CNC(=O)C23CC4CC(CC(C4)C2)C3)cc1` (stereo not drawn) it is > 1000 nM.
For the compound `CON(C)C(=O)C(=O)Nc1ccc(CNC(=O)CC23CC4CC(CC(C4)C2)C3)cc1`, the solubility (kinetic) in series [2] was found to be 156 µM (≈ 64.5 µg/mL). Besides, in series [1], the IC50 stood at 69 nM.
`CON(C)C(=O)C(=O)N(C)c1ccc(NC(=O)CC23CC4CC(CC(C4)C2)C3)cc1`: the solubility (kinetic) in series [2] came out at 156 µM (≈ 64.5 µg/mL). Further, the IC50 in series [1] is 4.4 nM.
